From publication PMC3266058 (Journal of Medicinal Chemistry, 2011)
Read-outs that look alike come from different tables or passages of the source.

Columns and labels:
[1] = test system: colon 26 murine tumor cell line; details: read-out: cytotoxicity IC50, colon 26; ref 9a; cited from earlier work
HeLa cells [2] = experiment: Antiproliferative MTT assay, HeLa; assay type: cell-based; details: Homo sapiens, 72 h, read-out: IC50 HeLa
A549 cells [3] = experiment: Antiproliferative MTT assay, A549; assay type: cell-based; details: Homo sapiens, A549, 72 h, read-out: IC50 A549
HL-60 cells = experiment: Antiproliferative MTT assay, HL-60; assay type: cell-based; details: Homo sapiens, HL-60, 72 h, read-out: IC50 HL-60
Jurkat cells = experiment: Antiproliferative MTT assay, Jurkat; assay type: cell-based; details: Homo sapiens, 72 h, read-out: IC50 Jurkat
Outline: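 Cells (8 × 10^3 per well in complete medium) settled 18 h at 37 °C, 5% CO2, then medium replaced with fresh medium holding test compound at a range of concentrations (10 mM DMSO stocks; final DMSO ≤0.25%) for 72 h at 37 °C. Viability read by MTT.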

MCF-7 cells = experiment: Antiproliferative MTT assay, MCF-7; assay type: cell-based; details: Homo sapiens, MCF7, 72 h, read-out: IC50 MCF-7
bovine brain tubulin = bovine brain tubulin (Bos taurus, UniProt P81947+Q6B856); experiment: Inhibition of tubulin polymerization; assay type: biochemical; details: tubulin assembly assay
HeLa cells [4] = experiment: Flow cytometric cell cycle analysis; assay type: cell-based, human; details: 24 h
Outline: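 Exponentially growing HeLa cells (5 × 10^5), grown in DMEM with 10% FBS and penicillin/streptomycin, were exposed to 15–250 nM test compound for 24 h, with DMSO ≤0.25%. Cells were fixed in ice-cold 70% ethanol, treated with lysis buffer containing RNase A and 0.1% Triton X-100, and stained with propidium iodide. DNA content was measured by flow cytometry. Results are mean ± SEM of three independent experiments.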

HeLa cells [5] = experiment: Annexin-V/PI apoptosis assay; assay type: cell-based, human; details: 24 or 48 h, vs control
Outline: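 HeLa cells grown in DMEM with 10% FBS, penicillin G and streptomycin, then exposed to test compound (10 mM DMSO stocks; final DMSO ≤0.25%). Phosphatidylserine exposure was read by flow cytometry after annexin-V-FITC labelling per kit instructions, with simultaneous PI staining. Excitation was 488 nm, with emission filters at 525 nm (FITC) and 585 nm (PI).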

HeLa cells [6] = experiment: Mitochondrial membrane potential; assay type: cell-based, human; details: JC-1, 24 or 48 h
Outline: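 HeLa cells in DMEM with 10% FBS were incubated 24 or 48 h with test compound (final DMSO ≤0.25%), then stained with the cationic dye JC-1 and analysed by flow cytometry. Polarized mitochondria give red aggregate emission (590 nm); depolarized ones give monomer emission (530 nm). Data are mean ± SEM of three independent experiments.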

HeLa cells [7] = experiment: Mitochondrial ROS production; assay type: cell-based, human; details: HE and H2-DCFDA, 24 or 48 h, vs control cells
Outline: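 HeLa cells were cultured in DMEM with 10% FBS and antibiotics and exposed to test compound for 24 or 48 h, with final DMSO ≤0.25%. Cells were then stained with hydroethidine or H2-DCFDA, and ROS were measured by flow cytometry. Data are mean ± SEM of three independent experiments.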

cyclin B1 = experiment: Western blot, cyclin B1 in HeLa cells; assay type: cell-based, human; details: 24 and 48 h
Outline: (§1)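 HeLa cells were treated with test compound (DMSO ≤0.25%) for the indicated times, then washed twice in ice-cold PBS. They were lysed on ice for 30 min and spun at 15000g, 4 °C, 10 min; protein was measured by BCA. 20 μg was run on 7.5–15% SDS-PAGE and transferred to PVDF. Membranes were blocked overnight at 4 °C, then probed 2 h at room temperature with primary antibodies (total caspase-3, cleaved caspase-9, cyclin B, Bcl-2, Bax, XIAP). Peroxidase secondary was applied for 60 min, with ECL detection and β-actin reprobe as the loading control.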

caspase-3 = experiment: Western blot, caspase-3 in HeLa cells; assay type: cell-based, human; details: 24 or 48 h
Outline: as §1

caspase-9 = experiment: Western blot, caspase-9 in HeLa cells; assay type: cell-based, human; details: 24 or 48 h
Outline: as §1

XIAP = experiment: Western blot, XIAP in HeLa cells; assay type: cell-based, human; details: 24 or 48 h
Outline: as §1

Bcl-2 = experiment: Western blot, Bcl-2 in HeLa cells; assay type: cell-based, human; details: after 48 h
Outline: as §1

Bax = experiment: Western blot, Bax in HeLa cells; assay type: cell-based, human
Outline: as §1

[8] = Body weight of treated xenograft mice; assay type: in vivo, BALB/c-nu nude mice; details: 100 mg/kg intraperitoneally, 3 doses; whole treatment period
Outline: (§2)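 Female BALB/c-nu nude mice, 4 weeks old (15−18 g), kept pathogen-free. HT-29 cells at 1 × 10^7 cells/mL in serum-free RPMI 1640 were injected (0.2 mL) subcutaneously in the back. At ~300 mm3, 18 mice were randomised to vehicle or treatment groups (six per group). Test compound was given in DMSO i.p. at 0.01 mL/g (100 mg/kg) on days 0, 2 and 4. Tumour size (caliper, V = LW²/2) and body weight were recorded at each time point. Results are mean ± SEM; two-sided Student's t test.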

[9] = test system: six human cancer cell lines (HeLa, A549, HL-60, Jurkat, MCF-7, HT-29); experiment: Antiproliferative activity over the panel of six human cancer cell lines; assay type: cell-based; details: all cell lines
HT-29 xenograft = experiment: In vivo antitumor activity, HT-29 xenograft; design: species or system BALB/c-nu nude mice; details: 100 mg/kg intraperitoneally, days 0, 2 and 4; end of observation period (day 24)
Outline: as §2

LoVo cells = details: read-out: IC50 LoVo; parental line; ref 13c; cited from earlier work
LoVo^Doxo cells = details: ref 13c, cited from earlier work
A549 cells [10] = details: read-out: IC50 A549 (Table 3); parental line; ref 13c; cited from earlier work
A549-T12 cells = details: ref 13c, cited from earlier work
CEM cells = details: read-out: IC50 CEM; parental line; ref 13c; cited from earlier work
CEM^Vbl100 cells = details: ref 13c, cited from earlier work
[11] = ratio of IC50 in resistant and nonresistant cell lines

Sequence of bovine brain tubulin (P81947 whole entry): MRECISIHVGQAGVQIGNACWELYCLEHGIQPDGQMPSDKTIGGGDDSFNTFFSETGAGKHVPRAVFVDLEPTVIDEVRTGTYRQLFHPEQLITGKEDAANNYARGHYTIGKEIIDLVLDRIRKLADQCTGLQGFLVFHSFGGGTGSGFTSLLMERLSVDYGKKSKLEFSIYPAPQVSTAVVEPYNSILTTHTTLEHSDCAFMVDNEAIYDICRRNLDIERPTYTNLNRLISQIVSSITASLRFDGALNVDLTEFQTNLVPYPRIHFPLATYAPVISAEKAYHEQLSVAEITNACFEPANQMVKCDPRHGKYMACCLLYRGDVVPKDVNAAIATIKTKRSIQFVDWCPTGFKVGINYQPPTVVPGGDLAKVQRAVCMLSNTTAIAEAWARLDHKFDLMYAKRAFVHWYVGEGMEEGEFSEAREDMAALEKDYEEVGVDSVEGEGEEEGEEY
Sequence of bovine brain tubulin (Q6B856 whole entry): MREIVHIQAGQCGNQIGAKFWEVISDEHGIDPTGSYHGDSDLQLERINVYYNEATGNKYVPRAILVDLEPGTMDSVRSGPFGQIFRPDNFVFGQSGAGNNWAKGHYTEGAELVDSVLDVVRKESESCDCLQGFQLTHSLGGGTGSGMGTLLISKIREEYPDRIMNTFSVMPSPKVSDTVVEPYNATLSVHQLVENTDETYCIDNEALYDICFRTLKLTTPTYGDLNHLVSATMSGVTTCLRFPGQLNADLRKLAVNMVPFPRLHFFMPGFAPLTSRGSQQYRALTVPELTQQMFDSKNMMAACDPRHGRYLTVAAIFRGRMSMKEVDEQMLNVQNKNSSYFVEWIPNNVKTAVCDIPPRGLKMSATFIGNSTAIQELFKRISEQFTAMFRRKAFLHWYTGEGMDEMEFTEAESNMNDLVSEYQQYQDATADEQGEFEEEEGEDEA

For `COc1ccc(-c2nnnn2-c2cc(OC)c(OC)c(OC)c2)cc1N` [1-(3,4,5-trimethoxyphenyl)-5-(4-methoxy,3-aminophenyl)-1H-tetrazole], the IC50 [1] is listed as 7.2 nM.

Work on `CCOc1ccc(-c2ncnn2-c2cc(OC)c(OC)c(OC)c2)cc1` [3a] yielded an IC50 (HeLa cells [2]) of 15 ± 4 nM, an IC50 (A549 cells [3]) of 100 ± 20 nM and an IC50 (HL-60 cells) of 20 ± 3 nM. For the same compound, the IC50 (Jurkat cells) was 5 ± 0.2 nM and the IC50 (MCF-7 cells) was 50 ± 9 nM.

In the case of `CCOc1ccc(-c2nnnn2-c2cc(OC)c(OC)c(OC)c2)cc1` [4l, 1-(3,4,5-Trimethoxyphenyl)-5-(4-ethoxyphenyl)-1H-tetrazole], the “fold more potent than 5b in tubulin assembly” value (bovine brain tubulin) is reported as 2 fold, the “lowest concentration with a rise in G2/M cells” value (HeLa cells [4]) is reported as 30 nM and the “annexin-V positive cells” value (HeLa cells [5]) is reported as “induced an accumulation of annexin-V positive cells”. For the same compound, the “cells with depolarized mitochondria” value (HeLa cells [6]) was “induced a time and concentration-dependent increase in the proportion of cells with depolarized mitochondria”, the “ROS production” value (HeLa cells [7]) was “induced the production of significant amounts of ROS” and the “cyclin B1 expression” value (cyclin B1) was “marked increase in cyclin B1 expression”. The “caspase-3 activation” value (caspase-3) was “activation of caspase-3”, the “caspase-9 activation” value (caspase-9) was “induced activation of caspase-9” and the “XIAP expression” value (XIAP) was “strongly reduced”. For the same compound, the “Bcl-2 expression” value (Bcl-2) was “only slightly affected”, the “Bax expression” value (Bax) was “no effect” and the “body weight change of treated animals” value [8] was “no significant weight changes”.

For `CCCCOc1ccc(-c2nnnn2-c2cc(OC)c(OC)c(OC)c2)cc1` [4o, 5-(4-Butoxyphenyl)-1-(3,4,5-trimethoxyphenyl)-1H-tetrazole], the “antiproliferative activity” value [9] was “inactive”.

In the case of `CCCCCOc1ccc(-c2nnnn2-c2cc(OC)c(OC)c(OC)c2)cc1` [4p, 1-(3,4,5-Trimethoxyphenyl)-5-(4-(pentyloxy)phenyl)-1H-tetrazole], the “antiproliferative activity” value [9] is reported as “inactive”.

For `CCOc1ccc(-n2nnnc2-c2cc(OC)c(OC)c(OC)c2)cc1` [5b, 5-(3,4,5-Trimethoxyphenyl)-1-(4-ethoxyphenyl)-1H-tetrazole], the “lowest concentration with a rise in G2/M cells” value (HeLa cells [4]) was 30 nM, the “annexin-V positive cells” value (HeLa cells [5]) was “induced an accumulation of annexin-V positive cells” and the “cells with depolarized mitochondria” value (HeLa cells [6]) was “induced a time and concentration-dependent increase in the proportion of cells with depolarized mitochondria”. For the same compound, the “ROS production” value (HeLa cells [7]) was “induced the production of significant amounts of ROS”.

For `COc1ccc(/C=C\c2cc(OC)c(OC)c(OC)c2)cc1O` [compound 1, combretastatin A-4], the IC50 (Jurkat cells) was 5 ± 0.6 nM and the “reduction in tumor growth vs vehicle” value (HT-29 xenograft) was 43.7%.

In the case of `COc1cccc2c1C(=O)c1c(O)c3c(c(O)c1C2=O)C[C@@](O)(C(=O)CO)C[C@@H]3O[C@H]1C[C@H](N)[C@H](O)[C@H](C)O1` [doxorubicin], the IC50 (LoVo cells) is listed as 120 ± 30 nM, the “resistance ratio LoVoDoxo/LoVo” value (LoVo^Doxo cells; [11]) is listed as 109.6 and the IC50 (LoVo^Doxo cells; read-out: IC50 LoVoDoxo, doxorubicin resistant line) is listed as 13200 ± 210 nM.

For `CC(=O)O[C@H]1C(=O)[C@@]2(C)[C@H]([C@H](OC(=O)c3ccccc3)[C@]3(O)C[C@H](OC(=O)[C@H](O)[C@@H](NC(=O)c4ccccc4)c4ccccc4)C(C)=C1C3(C)C)[C@]1(OC(C)=O)CO[C@@H]1C[C@@H]2O` [paclitaxel], the IC50 (A549 cells [10]) is given as 7.2 ± 0.1 nM, the “resistance ratio A549-T12/A549” value (A549-T12 cells; [11]) is given as 10.4 and the IC50 (A549-T12 cells; read-out: IC50 A549-T12, paclitaxel resistant line) is given as 75.2 ± 12.5 nM.

For `CC[C@]1(O)C[C@@H]2CN(CCc3c([nH]c4ccccc34)[C@@](C(=O)OC)(c3cc4c(cc3OC)N(C)[C@H]3[C@@](O)(C(=O)OC)[C@H](OC(C)=O)[C@]5(CC)C=CCN6CC[C@]43[C@@H]65)C2)C1` [vinblastine], the IC50 (CEM cells) is listed as 4.1 ± 0.2 nM, the “resistance ratio CEMVbl100/CEM” value (CEM^Vbl100 cells; [11]) is listed as 56.1 and the IC50 (CEM^Vbl100 cells; read-out: IC50 CEMVbl100, vinblastine resistant line) is listed as 230 ± 32 nM.
